Experimental data reported in ChEMBL document CHEMBL4689842, “EUbOPEN Chemogenomics Library wave 1” (2021).

Tested on: HEK-293T
Assay: Multiplex assay against HEK293T;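 as to Population Tubulin-Different-Phenotype (%): share of the cells with healthy nuclei that show this phenotype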
Assay type: toxicity, cell-based
Conditions: human
Summary of the method: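 Live cells were stained at seeding with Hoechst33342, BioTracker Green Microtubule Cytoskeleton Dye, MitoTracker Red and Annexin V Alexa Fluor 680. Following compound addition, they were imaged on a CQ1 microscope at 37°C and 5% CO2 and gated by CellPathfinder machine learning into Hoechst high-intensity objects or normal cells, with normal cells split into healthy, pyknosed or fragmented nuclei and pyknosed cells into mitotic or apoptotic. Tubulin, mitochondrial-mass and membrane-permeability phenotypes are per cents of healthy-nucleus cells.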

[1] = 12 h, 1 µM, compound concentration 1 uM, replicate 1
[2] = 12 h, 1 µM, compound concentration 1 uM, replicate 2
[3] = 12 h, 10 µM, compound concentration 10 uM, replicate 1
[4] = 12 h, 10 µM, compound concentration 10 uM, replicate 2
[5] = 24 h, 1 µM, compound concentration 1 uM, replicate 1
[6] = 24 h, 1 µM, compound concentration 1 uM, replicate 2
[7] = 24 h, 10 µM, compound concentration 10 uM, replicate 1
[8] = 24 h, 10 µM, compound concentration 10 uM, replicate 2

## Cc1nc(Nc2n[nH]c3c2CN(C(=O)N[C@H](CN(C)C)c2ccccc2)C3(C)C)c2sccc2n1 [PF-03758309]
[1]
  Population Apoptotic (%): 22%
  Population Fragmented Nuclei (%): 12%
  Population Healthy Nuclei (%): 65%
  Population Hoechst High Intensity Objects (%): 12%
  Population Membrane Permeable-Phenotype (%): 2%
  Population Mitochondria Different-Phenotype (%): 5%
  Population Mitotic Cells (%): 77%
  Population Normal (%): 87%
  Population Pyknosed Nuclei (%): 22%
  Population Tubulin-Different-Phenotype (%): 3%
  Total Cell Count: 616
[2]
  Population Apoptotic (%): 8%
  Population Fragmented Nuclei (%): 5%
  Population Healthy Nuclei (%): 87%
  Population Hoechst High Intensity Objects (%): 3%
  Population Membrane Permeable-Phenotype (%): 0%
  Population Mitochondria Different-Phenotype (%): 14%
  Population Mitotic Cells (%): 91%
  Population Normal (%): 96%
  Population Pyknosed Nuclei (%): 6%
  Population Tubulin-Different-Phenotype (%): 6%
  Total Cell Count: 1340
[3]
  Population Apoptotic (%): 27%
  Population Fragmented Nuclei (%): 16%
  Population Healthy Nuclei (%): 49%
  Population Hoechst High Intensity Objects (%): 17%
  Population Membrane Permeable-Phenotype (%): 12%
  Population Mitochondria Different-Phenotype (%): 21%
  Population Mitotic Cells (%): 72%
  Population Normal (%): 82%
  Population Pyknosed Nuclei (%): 33%
  Population Tubulin-Different-Phenotype (%): 45%
  Total Cell Count: 604
[4]
  Population Apoptotic (%): 24%
  Population Fragmented Nuclei (%): 3%
  Population Healthy Nuclei (%): 79%
  Population Hoechst High Intensity Objects (%): 6%
  Population Membrane Permeable-Phenotype (%): 10%
  Population Mitochondria Different-Phenotype (%): 46%
  Population Mitotic Cells (%): 75%
  Population Normal (%): 93%
  Population Pyknosed Nuclei (%): 16%
  Population Tubulin-Different-Phenotype (%): 87%
  Total Cell Count: 1040
[5]
  Population Apoptotic (%): 23%
  Population Fragmented Nuclei (%): 9%
  Population Healthy Nuclei (%): 76%
  Population Hoechst High Intensity Objects (%): 9%
  Population Membrane Permeable-Phenotype (%): 3%
  Population Mitochondria Different-Phenotype (%): 4%
  Population Mitotic Cells (%): 76%
  Population Normal (%): 90%
  Population Pyknosed Nuclei (%): 13%
  Population Tubulin-Different-Phenotype (%): 6%
  Total Cell Count: 623
[6]
  Population Apoptotic (%): 4%
  Population Fragmented Nuclei (%): 8%
  Population Healthy Nuclei (%): 84%
  Population Hoechst High Intensity Objects (%): 3%
  Population Membrane Permeable-Phenotype (%): 4%
  Population Mitochondria Different-Phenotype (%): 11%
  Population Mitotic Cells (%): 95%
  Population Normal (%): 96%
  Population Pyknosed Nuclei (%): 6%
  Population Tubulin-Different-Phenotype (%): 21%
  Total Cell Count: 1640
[7]
  Population Apoptotic (%): 27%
  Population Fragmented Nuclei (%): 15%
  Population Healthy Nuclei (%): 52%
  Population Hoechst High Intensity Objects (%): 14%
  Population Mitochondria Different-Phenotype (%): 24%
  Population Mitotic Cells (%): 72%
  Population Normal (%): 85%
  Population Pyknosed Nuclei (%): 31%
  Population Tubulin-Different-Phenotype (%): 47%
  Total Cell Count: 627
[8]
  Population Apoptotic (%): 14%
  Population Fragmented Nuclei (%): 4%
  Population Healthy Nuclei (%): 81%
  Population Hoechst High Intensity Objects (%): 7%
  Population Membrane Permeable-Phenotype (%): 8%
  Population Mitochondria Different-Phenotype (%): 47%
  Population Mitotic Cells (%): 85%
  Population Normal (%): 92%
  Population Pyknosed Nuclei (%): 14%
  Population Tubulin-Different-Phenotype (%): 89%
  Total Cell Count: 1130
